How the values were obtained:
Type in all cases: functional
[1] = tested on: Mycobacterium tuberculosis; assay: Antimycobacterial activity against Mycobacterium tuberculosis clinical isolates from tuberculosis patient assessed as percent resistant isolates at 0.2 ug/ml by absolute-concentration method
Procedure, shortened: (§1)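 Consecutive clinical M. tuberculosis isolates (196), Tbilisi, Jan–Mar 2006, primary culture on Lowenstein-Jensen medium. Suspension adjusted to 1 McFarland in sterile saline. 0.2 ml was plated onto drug-containing solid medium: a 10-fold dilution series for the 2, 4 and 40 µg/ml media, and a 100-fold dilution for the 0.2 µg/ml medium. Incubation at 37°C, 5–10% CO2, 28 days.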

[2] = tested on: Mycobacterium tuberculosis; assay: Antimycobacterial activity against Mycobacterium tuberculosis clinical isolates from tuberculosis patient assessed as percent resistant isolates at 4 ug/ml by absolute-concentration method; procedure, shortened: as §1
[3] = tested on: Mycobacterium tuberculosis; assay: Antimycobacterial activity against Mycobacterium tuberculosis clinical isolates from tuberculosis patient assessed as percent resistant isolates at 40 ug/ml by absolute-concentration method; procedure, shortened: as §1
[4] = tested on: Mycobacterium tuberculosis; assay: Antimycobacterial activity against Mycobacterium tuberculosis clinical isolates from tuberculosis patient assessed as percent resistant isolates at 2 ug/ml by absolute-concentration method; procedure, shortened: as §1

`NNC(=O)c1ccncc1` [ISONIAZID] was tested. Which Activity [1] did it give?
Its Activity is 20.9%.

For `CN[C@@H]1[C@H](O[C@H]2[C@H](O[C@H]3[C@H](O)[C@@H](O)[C@H](N=C(N)N)[C@@H](O)[C@@H]3N=C(N)N)O[C@@H](C)[C@]2(O)C=O)O[C@@H](CO)[C@H](O)[C@H]1O` [STREPTOMYCIN], which Activity [2] is on record?
Its Activity is 25%.

Which Activity [3] does the source give for `CO[C@H]1/C=C/O[C@@]2(C)Oc3c(C)c(O)c4c(O)c(c(/C=N/N5CCN(C)CC5)c(O)c4c3C2=O)NC(=O)/C(C)=C\C=C\[C@H](C)[C@H](O)[C@@H](C)[C@@H](O)[C@@H](C)[C@H](OC(C)=O)[C@@H]1C` [RIFAMPIN] here?
Its Activity is 9.2%.

Which Activity [4] does the source give for `CC[C@@H](CO)NCCN[C@@H](CC)CO` [ETHAMBUTOL] here?
The Activity was 2.6%.
